This is one part of a sample in which hits are shown more often than they occur.
XBP1 UPR activ = adaptive UPR (XBP1) activation. CHO-XBP1 luciferase reporter, IRE1-XBP1 UPR activation, luminescence; percent of tunicamycin response, DMSO as zero. activation, % at 20 µM. 330,000 tested, 0.33% active. AID 463104;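 active = versus positive control, 20 µM dose yields 30% or more activation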;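 also: 100% = tunicamycin at 10 µg/mL and 0% = DMSO only wells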
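Material: CHO cell line with stable XBP1 luciferase reporter; schedule: 16-18 h cell attachment at 37 °C, then 6 h compound exposure; signal: glow luminescence from Steady-Glo reagent; medium: serum-containing F12 medium, 10% FBS; benchmarks: tunicamycin 10 µg/mL and vehicle-only wells; read-out: percent activation relative to tunicamycin reference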
CHOP inh = blocks CHOP induction under ER stress. CHO-K1 CHOP-promoter luciferase, tunicamycin-induced, 15-18 h. inhibition, % at 10 µM. 220,000 tested, 3.8% active;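 active = compounds that reduced the stress-induced luciferase reporter signal by more than about 70% of percent inhibition, limit read from the data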;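 also: 0% = tunicamycin plus vehicle and 100% = wells without tunicamycin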
FXN GAA850 act = activators of GAA850 frataxin (FXN) promoter; activation, % at 6 µM; 360,000 tested, 0.56% active; HEK293 lucGAA850 FXN promoter luciferase reporter, 24 h; percent of 10 µM SAHA response; AID 540364;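 active = activation above the average of all compounds screened plus 3 SD, cutoff fixed separately per campaign, cut at about 7.5% in these data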;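 also: 0% = DMSO wells and 100% = 10 µM SAHA wells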
CHOP UPR activ = activators of apoptotic arm of unfolded protein response (CHOP); CHO-CHOP luciferase reporter, UPR activation, luminescence; percent of tunicamycin response over DMSO baseline; 330,000 tested, 0.34% active; activation, % at 10 µM;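 active = at 10 µM dose, activation of 40% or more, normalized to positive control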;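 also: 100% = tunicamycin at 10 µg/mL and 0% = DMSO alone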
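Assay system: CHO cells with stable CHOP pathway luciferase reporter; Buffer or medium: F12 plus 10% serum; Times: 16-18 h cell attachment, then 6 h compound exposure, 37 °C; Signal: luciferase luminescence; Read-out basis: percent activation relative to tunicamycin control; Control set: tunicamycin high control, DMSO low control.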
GAA30 FXN cntr = activates GAA30 frataxin promoter, counter-screen for GAA850 activators; shares compounds with FXN GAA850 act; HEK293 lucGAA30 FXN promoter luciferase, 24 h; DMSO = 0%, 5 µM ipriflavone = 100%; activation, % at 6 µM; 1,900 tested, 66% active; AID 588350;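 active = mean activation above the mean of solvent-only control wells plus 3 SD, cut at about 22% in these data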;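 also: counterscreen of GAA850 promoter hits where activity marks nonselective or luminescence artifacts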
GAA850 confirm = confirmation of GAA850 frataxin (FXN) promoter activators; shares compounds with FXN GAA850 act; HEK293 lucGAA850 FXN promoter luciferase reporter, 24 h; 100% = activation by SAHA; activation, % at 6 µM; 1,900 tested, 86% active; AID 588351;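 active = mean activation above a set limit taken from the primary screen, cut at about 8% in these data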;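 also: 0% = DMSO wells and 100% = 10 µM SAHA wells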
Starred values were filed as active, the others as inactive; . = not tested or not shown.

SMILES	XBP1 UPR activ	CHOP inh	FXN GAA850 act	CHOP UPR activ	GAA30 FXN cntr	GAA850 confirm
CCC(=O)Nc1cccc(NC(=S)NC(=O)c2ccc(C)cc2)c1	2	29	8.2*	3	107*	34*
c1ccc2c(-c3nc(-c4ccncc4)no3)cccc2c1	6	40	10*	5	101*	32*
CCN(CC)c1ccc(/C=C2/SC(=O)N(C(C)C)C2=O)o1	.	-26	8.0*	.	96*	32*
N#Cc1ccccc1OCc1nnc(-c2ccccc2Br)o1	4	.	8.8*	6	102*	41*
CC(=O)c1ccc(NC(=O)CSc2nc(N)c3cc4c(nc3n2)CCCC4)cc1	8	55	7.7*	0	101*	27*
COc1ccccc1Nc1nc(-c2cccs2)cs1	7	.	10*	4	126*	40*
COCc1c(C(=O)Nc2nnc(C3CC3)s2)oc2ccccc12	.	.	-2	.	.	.
Cn1c(=O)c2nc(-c3ccccc3)oc2c2ccccc21	7	-3	12*	2	44*	24*
CC(C)N(C)c1ncnc2c1ncn2[C@H]1CN(CCN2CCOCC2)C[C@@H](CO)O1	.	.	1	.	.	.
COc1ccc(OC)c(C(O)c2ncc(-c3cccc4ccccc34)[nH]2)c1 (configuration not stated)	.	.	-4	.	.	.
CC1(C(=O)NCc2ccccn2)CCN1C(=O)Cc1ccc(Cl)cc1Cl (configuration not stated)	.	.	2	.	.	.
COc1ccccc1-c1csc(C(C)(O)c2cccc(F)c2)n1 (configuration not stated)	.	.	0	.	.	.
Cc1sc(NC(=O)C2C3CCC(O3)C2C(=O)O)nc1-c1ccc(CC(C)C)cc1 (configuration not stated)	1	-20	13*	5	62*	26*
CC1(Cc2ccc(F)cc2)C(=O)Nc2ccc(S(=O)(=O)NC3CCCCC3)cc21 (configuration not stated)	.	.	9.7*	.	0	7
COc1ccccc1NC(=O)CC1C(=O)NCCN1C(=O)Nc1ccccc1 (configuration not stated)	2	-3	8.0*	0	18	8.0*
CC(C)c1ccc(N(C(=O)c2csnn2)C(C(=O)NC(C)(C)C)c2ccncc2)cc1 (configuration not stated)	3	-43	14*	3	115*	32*
O=C(NNC(=S)Nc1ccccc1)c1cccs1	0	-15	8.3*	3	74*	29*
O=C(/C=N\O)NCCCNCc1ccccc1	-2	5	21*	0	26*	9.0*
COc1ccc(-n2ncc3c(N4CCN(c5cc(C)ccc5C)CC4)ncnc32)cc1	2	-11	3	0	.	.
O=C1CSc2ccc(C(=O)NCCC3=CCCCC3)cc2N1	4	-7	7.8*	3	76*	24*
COCCNC(=O)C1(C)CCCN(C(=O)c2cccc(OC(F)(F)F)c2)C1 (configuration not stated)	.	.	-1	.	.	.
Oc1c(C=Nc2ccccc2)sc2ccccc12	-8	22	10*	-6	112*	38*
COc1ccc(CCN2C(=O)c3[nH]nc(-c4ccccc4O)c3C2c2ccccc2)cc1OC (configuration not stated)	0	58	13*	1	7	8.9*
COc1ccc(C(O)c2nc(-c3cc(F)cc(Cl)c3)cs2)cc1 (configuration not stated)	.	.	0	.	.	.
COc1ccc(S(=O)(=O)Nc2ccccc2OC)cc1C	-3	36	8.9*	1	10	7
SMILES	XBP1 UPR activ	CHOP inh	FXN GAA850 act	CHOP UPR activ	GAA30 FXN cntr	GAA850 confirm
C=CCn1c(SCC(=O)Nc2cc(C)on2)nc2sc3c(c2c1=O)CCCC3	-1	34	1	-1	.	.
CCCNC(=O)C1(C)CCN(C(=O)c2cccc(Cl)c2)C1 (configuration not stated)	.	.	0	.	.	.
CC1(C(=O)NCc2ccc3c(c2)OCO3)CCN1C(=O)CCc1ccc(Cl)cc1Cl (configuration not stated)	.	.	-1	.	.	.
CCOC(=O)/C(C#N)=C/c1c(Oc2cc(C)cc(C)c2)nc2ccccn2c1=O	-3	30	0	3	.	.
C/C(=N\NC(=O)c1cccs1)c1ccc2c(c1)OCO2	4	13	7.6*	13	77*	25*
Cc1c(C(=O)NCc2cccc(C(F)(F)F)c2)sc(=O)n1Cc1ccccc1F	.	.	-3	.	.	.
CN1CCN(c2cc(=O)n(C3CCCCC3)c(=O)[nH]2)CC1	2	9	2	1	.	.
Oc1ccc(-c2csc(Nc3ncccn3)n2)cc1O	.	-20	16*	.	108*	45*
O=C(Nc1ccccc1[N+](=O)[O-])C1=C(O)CCn2c1nc1ccccc12	7	1	9.2*	2	11	16*
Cc1ccc(OCCCCNC(C)c2ccccc2)c(C)c1 (configuration not stated)	-3	.	7.7*	1	24*	8.8*
COC(=O)CN1C(c2cccc(Cl)c2)=Nc2ccc(Cl)cc2C1c1ccccc1 (configuration not stated)	.	36	8.5*	.	39*	15*
Nc1cccc2c1C(=O)N(CCOc1ccc(F)cc1)C2=O	-2	.	8.1*	2	106*	26*
CCC(=O)Nc1cccc(NC(=S)NC(=O)c2cc3ccccc3o2)c1	-5	94*	8.0*	1	106*	34*
O=C(Nc1nnc(SCc2ccc(F)cc2)s1)C1CC(=O)N(Cc2ccccc2)C1 (configuration not stated)	1	28	11*	4	25*	12*
COC(=O)[C@H](C)NC(=O)NCc1ccccc1F	-3	55	9.4*	0	18	6
NC(=S)NC1CCS(=O)(=O)C1 (configuration not stated)	-4	16	-1	0	.	.
Cc1cc(C)nc(SCC(=O)Nc2nccs2)n1	1	.	0	2	.	.
Cc1onc(-c2ccccc2)c1C(=O)N1CCC(C)(C(=O)NS(=O)(=O)C2CC2)C1 (configuration not stated)	.	.	1	.	.	.
Fc1ccc(-c2cn3cc(C(F)(F)F)cc(Cl)c3n2)cc1	3	15	8.8*	2	97*	35*
CC(=O)N(C)c1ccc(OCC(O)Cn2c3ccc(Cl)cc3c3cc(Cl)ccc32)cc1 (configuration not stated)	20	58	10*	8	8	11*
Fc1ccc(-n2cc(-c3ccccc3)c3c(=S)nc[nH]c32)cc1	0	.	8.5*	1	-11	14*
Cc1cc(NC(=O)c2sc(Nc3cccc(C(F)(F)F)c3)nc2N)no1	1	10	3	4	.	.
COc1ccccc1NC(=O)NCc1ccc2c(c1)OCO2	1	20	.	3	.	.

Screening results (PubChem)
